According to ChEMBL document CHEMBL1122610, “Dichloro[1,2-bis(4-hydroxyphenyl)ethylenediamine]platinum(II) complexes: an approach to develop compounds with a specific effect on the hormone-dependent mammary carcinoma” (J Med Chem, 1984):
Values joined by “and” are separate entries in the source; they are usually repeats but may differ in a detail not shown here. Identical values can stand only once.

What was measured:
Mus musculus [1] = experiment: Animals without tumor after the test against the ADJ/PC6 Plasmacytoma cells of the BALB/C mouse at a dose of 20 mg/kg after 37 days was determined in vivo; assay type: functional, organism-based; parameters: dose 20 mg/kg
Mus musculus [2] = experiment: Animals without tumor after the test against the ADJ/PC6 Plasmacytoma cells of the BALB/C mouse at a dose of 15 mg/kg after 38 days was determined in vivo; assay type: functional, organism-based; parameters: dose 15 mg/kg
Mus musculus [3] = experiment: Antitumor activity against the ADJ/PC6 Plasmacytoma cells of the BALB/C mouse at a dose of 20 mg/kg after 37 days was determined in vivo; assay type: functional, organism-based; parameters: dose 20 mg/kg
Outline: (§1)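 Female Balb/C mice, 14–18 g, inoculated subcutaneously with 5 × 10^6 ADJ/PC6 cells in 0.1 mL PBS (day 0). Compounds suspended in olive oil, given intraperitoneally as a single dose (day 1) or triple dose (days 1, 2, 3). Groups usually of 10 animals; cisplatin positive control. Test ran about 38 days; activity read as mean tumor volume as percent of untreated control (T/C, %).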

Mus musculus [4] = experiment: Number of deaths against the ADJ/PC6 Plasmacytoma cells of the BALB/C mouse at a dose of 20 mg/kg after 37 days was determined in vivo; Value denoted as dead/test = 2/10; assay type: functional, organism-based; parameters: dose 20 mg/kg
Mus musculus [5] = experiment: Antitumor activity against the ADJ/PC6 Plasmacytoma cells of the BALB/C mouse at a dose of 15 mg/kg after 38 days was determined in vivo; Value denoted as dead/test = 1/10; assay type: functional, organism-based; parameters: dose 15 mg/kg; outline: as §1
Rattus norvegicus [6] = experiment: Compound was tested for the increase in life span of L5222 Leukemia implanted rat at dose 20(60) mg/kg; assay type: functional, organism-based
Outline: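 BD IX rats, 3–6 months old, half female and half male, six per dose group, given 1 × 10^6 L 5222 cells in 1.0 mL physiological saline intraperitoneally (day 0). Complex dissolved in olive oil at 1 mg/mL; three injections on days 1, 2, 3 or 1, 5, 9. Scored as percent increased life span (ILS).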

Mus musculus [7] = experiment: Antitumor activity against the ADJ/PC6 Plasmacytoma cells of the BALB/C mouse at a dose of 20 mg/kg after 38 days was determined in vivo; Value denoted as dead/test = 0/10; assay type: functional, organism-based; parameters: dose 20 mg/kg; outline: as §1
[8] = molecular target: Estrogen receptor (Bos taurus) (UniProt Q9XSB5+P49884); experiment: In vitro inhibition of 1*10e-9 M [3H]estradiol binding to Estrogen receptor of calf uterine cytosol at 1*10e-5 M; assay type: protein assay
Outline: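 Competition of [3H]estradiol binding in calf uterine cytosol (final protein 5 mg/mL); bound and free ligand separated by dextran-coated charcoal; percent inhibition of binding reported.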

Mus musculus [9] = experiment: Number of deaths against the ADJ/PC6 Plasmacytoma cells of the BALB/C mouse at a dose of 20 mg/kg after 38 days was determined in vivo; assay type: functional, organism-based; parameters: dose 20 mg/kg
Rattus norvegicus [10] = experiment: Compound was tested for the survival against L5222 Leukemia implanted rat at dose 20(60) mg/kg; assay type: functional, organism-based
Outline: (§2)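 BD IX rats (3–6 months old, half female, half male), six per dose group, given 1 × 10^6 L 5222 cells in 1.0 mL physiological saline i.p. on day 0. The complex was in olive oil at a final 1 mg/mL and given i.p. as three injections, on days 1, 2, 3 or days 1, 5, 9. Read-out is median survival day and percent ILS.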

Mus musculus [11] = experiment: Number of deaths against the ADJ/PC6 Plasmacytoma cells of the BALB/C mouse at a dose of 15 mg/kg after 38 days was determined in vivo; assay type: functional, organism-based; parameters: dose 15 mg/kg
Mus musculus [12] = experiment: Animals without tumor after the test against the ADJ/PC6 Plasmacytoma cells of the BALB/C mouse at a dose of 20 mg/kg after 38 days was determined in vivo; assay type: functional, organism-based; parameters: dose 20 mg/kg
Mus musculus [13] = experiment: Number of deaths against the ADJ/PC6 Plasmacytoma cells of the BALB/C mouse at a dose of 8 mg/kg after 37 days was determined in vivo; assay type: functional, organism-based; parameters: dose 8 mg/kg
MDA-MB-231 = experiment: In vitro incorporation of [3H]thymidine into hormone-independent MDA-MB 231 breast cancer cells; assay type: functional, cell-based; conditions: Homo sapiens
Outline: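 MDA-MB 231 cells grown in McCoy 5a with 10% newborn calf serum and gentamycin, switched to 5% serum 1 h before the experiment. Compounds added from fresh 1000-fold Me2SO concentrates (final solvent 0.1%). [3H]Thymidine incorporation into TCA-precipitable material measured. Mean of triplicates.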

Rattus norvegicus [14] = experiment: Compound was tested for the survival against L5222 Leukemia implanted rat at dose 3.5(10.5) mg/kg; assay type: functional, organism-based; outline: as §2
Rattus norvegicus [15] = experiment: Compound was tested for the survival against L5222 Leukemia implanted rat at dose 3.5(10.5)mg/kg; assay type: functional, organism-based; outline: as §2
ADJ/PC6 = experiment: In vitro incorporation of the [3H]thymidine into the ADJ/PC6 Plasmacytoma cells; assay type: functional, cell-based; conditions: Mus musculus
Outline: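 ADJ/PC6 tumor taken from passaged female Balb/C mice, minced and gently dispersed, then suspended in Eagle's MEM with 5% heat-inactivated horse serum, Hepes (5 mg/mL) and 0.1% Pluronic F 68, and filtered through gauze. Cells incubated 3 h at 37 °C with shaking, then pulsed with 1 μCi [methyl-3H]thymidine for 2 h. Ice-cold PBS stop, saline washes, sonication. Triplicates.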

Mus musculus [16] = experiment: Animals without tumor after the test against the ADJ/PC6 Plasmacytoma cells of the BALB/C mouse at a dose of 8 mg/kg after 37 days was determined in vivo; assay type: functional, organism-based; parameters: dose 8 mg/kg
Mus musculus [17] = experiment: Antitumor activity against the ADJ/PC6 Plasmacytoma cells of the BALB/C mouse at a dose of 8 mg/kg after 37 days was determined in vivo; assay type: functional, organism-based; parameters: dose 8 mg/kg; outline: as §1

Row | Substance | Activity (Mus musculus [1]) | Activity (Mus musculus [2]) | T/C (Mus musculus [3]) [%] | Deaths (Mus musculus [4]) | T/C (Mus musculus [5]) [%] | ILS (Rattus norvegicus [6]) [%] | T/C (Mus musculus [7]) [%] | inhibition [8] | Deaths (Mus musculus [9]) | Median day of survival (Rattus norvegicus [10]) | Deaths (Mus musculus [11]) | Activity (Mus musculus [12]) | Deaths (Mus musculus [13]) | ID50 (MDA-MB-231) [µM] | Median day of survival (Rattus norvegicus [14]) | Median day of survival (Rattus norvegicus [15]) | ID50 (ADJ/PC6) [µM] | Activity (Mus musculus [16]) | T/C (Mus musculus [17]) [%]
1 | (+) R,R-dichloro-[1,2-bis(4-hydroxyphenyl)ethylenediamine]platinum (II) | 8 | 7 | 0 | 2 | 1 | 175 | 0 | 11% and 13.7% and 9.7% | 0 | 18 | 1 | 7 |  |  |  |  |  |  | 
2 | CISPLATIN |  |  |  |  |  |  |  |  |  |  |  |  | 0 | 0.65 | 17.5 | 14.5 | 9.5 | 10 | 0
